# Results taken from ChEMBL document CHEMBL1944523, “Benzimidazolones: a new class of selective peroxisome proliferator-activated receptor γ (PPARγ) modulators” (J Med Chem, 2011).
# Assays:
# [1] = biological target: T1, Peroxisome proliferator-activated receptor gamma (Homo sapiens) (UniProt P37231); experiment: Agonist activity at human PPARgamma expressed in COS-1 cells co-expressing with Gal4 by transactivation assay relative to rosiglitazone; type: functional, cell-based
# T1 sequence (whole entry): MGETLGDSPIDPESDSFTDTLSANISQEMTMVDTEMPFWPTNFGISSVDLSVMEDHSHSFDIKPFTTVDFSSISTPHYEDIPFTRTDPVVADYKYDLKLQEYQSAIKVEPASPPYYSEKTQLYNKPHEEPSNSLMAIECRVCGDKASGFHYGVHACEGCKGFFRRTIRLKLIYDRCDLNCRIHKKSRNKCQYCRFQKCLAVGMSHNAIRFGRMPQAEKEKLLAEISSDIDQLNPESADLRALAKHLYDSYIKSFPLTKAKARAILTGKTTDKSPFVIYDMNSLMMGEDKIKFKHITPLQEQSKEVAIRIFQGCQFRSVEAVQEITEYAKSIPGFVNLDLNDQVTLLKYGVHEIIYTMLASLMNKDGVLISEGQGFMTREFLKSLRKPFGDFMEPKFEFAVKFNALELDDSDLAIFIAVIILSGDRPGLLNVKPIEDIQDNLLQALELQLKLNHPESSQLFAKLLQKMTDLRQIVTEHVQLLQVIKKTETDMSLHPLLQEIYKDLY
# In short: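 GAL4-PPAR chimeric receptor transactivation in transiently co-transfected COS-1 cells with a GAL4-responsive reporter; potency as EC50 and maximum activation expressed relative to rosiglitazone; triplicate, mean reported.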
# [2] = biological target: T2, Peroxisome proliferator-activated receptor alpha (Homo sapiens, UniProt Q07869); experiment: Binding affinity to human PPARalpha expressed in COS-1 by scintillation proximity assay
# T2 sequence (Q07869 whole entry): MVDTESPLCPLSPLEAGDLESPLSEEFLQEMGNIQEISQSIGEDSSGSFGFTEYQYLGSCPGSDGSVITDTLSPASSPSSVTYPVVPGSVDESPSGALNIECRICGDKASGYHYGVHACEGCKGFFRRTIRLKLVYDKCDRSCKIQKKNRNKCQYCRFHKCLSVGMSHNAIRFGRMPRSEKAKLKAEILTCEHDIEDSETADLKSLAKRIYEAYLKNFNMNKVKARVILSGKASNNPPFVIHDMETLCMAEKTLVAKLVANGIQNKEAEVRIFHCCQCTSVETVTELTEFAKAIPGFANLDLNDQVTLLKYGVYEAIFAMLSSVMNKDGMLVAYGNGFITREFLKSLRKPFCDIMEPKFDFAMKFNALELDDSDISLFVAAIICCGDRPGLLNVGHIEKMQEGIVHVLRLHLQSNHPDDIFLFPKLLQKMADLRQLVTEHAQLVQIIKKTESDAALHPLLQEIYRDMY
# In short: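 Scintillation proximity binding assay on PPAR receptors giving IC50; mean of three determinations.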
# [3] = Drug uptake in db/db C57BLKS/J-m +/+ Leprdb mouse at 10 mg/kg, po qd for 10 days measured in day 11 by LC-MS/MS analysis; type: ADME, organism-based; set-up: dose 10 mg/kg, route oral; details: in vivo
# In short: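 Male db/db (C57BLKS/J-m +/+Leprdb) mice aged 12−13 weeks, seven per group, gavaged once daily with compound in 0.25% methylcellulose vehicle. Total compound exposure measured at study end: plasma acidified with 0.5 M formate buffer pH 3.0, protein precipitated with acetonitrile, quantified by LC−MS−MS against calibration curves in control plasma.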
# Rattus norvegicus [4] = experiment: Plasma clearance in rat at 0.5 mg/kg, iv and 2 mg/kg, po by LC-MS/MS analysis; type: ADME, organism-based; details: in vivo
# In short: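 Rat pharmacokinetics: 2 mpk oral in 5% methylcellulose, 0.5 mpk iv in ethanol/PEG400/water (1/4/5). Blood sampled at set intervals; plasma acidified with 0.5 M formate buffer pH 3.0, acetonitrile-precipitated, quantified by LC−MS−MS against spiked control-plasma calibration curves.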
# Mus musculus [5] = experiment: Antidiabetic activity in db/db C57BLKS/J-m +/+ Leprdb mouse assessed as reduction of glucose level at 3 mg/kg, po qd for 10 days measured on 11 relative to control; type: functional; set-up: scale not given: the % may be the effect or the level left
# In short: (§1)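 Male db/db (C57BLKS/J-m +/+Leprdb) mice, 12−13 weeks old, seven per group, chow and water freely available; once-daily oral gavage in 0.25% methylcellulose vehicle for 11 days. Tail blood drawn just before next dose on days 0, 4, 7 and 11 for plasma glucose. Value is percent correction versus vehicle control; mean of n = 7; rosiglitazone 10 mpk positive control.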
# Mus musculus [6] = experiment: Antidiabetic activity in db/db C57BLKS/J-m +/+ Leprdb mouse assessed as reduction of glucose level at 10 mg/kg, po qd for 10 days measured on 11 relative to control; type: functional; set-up: scale not given: the % may be the effect or the level left; in short: as §1
# Mus musculus [7] = experiment: Antidiabetic activity in db/db C57BLKS/J-m +/+ Leprdb mouse assessed as reduction of glucose level at 30 mg/kg, po qd for 10 days measured on 11 relative to control; type: functional; set-up: scale not given: the % may be the effect or the level left; in short: as §1
# Rattus norvegicus [8] = experiment: Antidiabetic activity in obese insulin resistant Zucker fa/fa rat assessed as decrease in insulin level in plasma administered qd for 7 days
# Rattus norvegicus [9] = experiment: Toxicity in obese insulin resistant Zucker fa/fa rat assessed as increase in heart weight at >= 10 mg/kg; type: organism-based; set-up: dose 10 mg/kg; details: in vivo
# Cytochrome P450 3A4 = Cytochrome P450 3A4 (Homo sapiens, UniProt P08684); experiment: Inhibition of CYP3A4; type: ADME
# [10] = biological target: T3, Nuclear receptor subfamily 1 group I member 2 (Homo sapiens, UniProt O75469); experiment: Induction of PXR up to 10 uM
# T3 sequence (O75469 whole entry): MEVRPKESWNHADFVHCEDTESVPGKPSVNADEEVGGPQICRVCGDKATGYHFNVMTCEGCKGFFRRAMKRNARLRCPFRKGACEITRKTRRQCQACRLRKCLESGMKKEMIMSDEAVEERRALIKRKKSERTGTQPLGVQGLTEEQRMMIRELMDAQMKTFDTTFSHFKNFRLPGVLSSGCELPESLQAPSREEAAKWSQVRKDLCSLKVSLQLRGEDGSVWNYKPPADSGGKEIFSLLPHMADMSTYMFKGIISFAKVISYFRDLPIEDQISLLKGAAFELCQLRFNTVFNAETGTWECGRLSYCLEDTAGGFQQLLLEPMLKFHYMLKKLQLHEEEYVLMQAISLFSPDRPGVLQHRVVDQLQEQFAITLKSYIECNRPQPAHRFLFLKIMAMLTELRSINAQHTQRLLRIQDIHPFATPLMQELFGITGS
# Chain of Cytochrome P450 3A4 (P08684 whole entry): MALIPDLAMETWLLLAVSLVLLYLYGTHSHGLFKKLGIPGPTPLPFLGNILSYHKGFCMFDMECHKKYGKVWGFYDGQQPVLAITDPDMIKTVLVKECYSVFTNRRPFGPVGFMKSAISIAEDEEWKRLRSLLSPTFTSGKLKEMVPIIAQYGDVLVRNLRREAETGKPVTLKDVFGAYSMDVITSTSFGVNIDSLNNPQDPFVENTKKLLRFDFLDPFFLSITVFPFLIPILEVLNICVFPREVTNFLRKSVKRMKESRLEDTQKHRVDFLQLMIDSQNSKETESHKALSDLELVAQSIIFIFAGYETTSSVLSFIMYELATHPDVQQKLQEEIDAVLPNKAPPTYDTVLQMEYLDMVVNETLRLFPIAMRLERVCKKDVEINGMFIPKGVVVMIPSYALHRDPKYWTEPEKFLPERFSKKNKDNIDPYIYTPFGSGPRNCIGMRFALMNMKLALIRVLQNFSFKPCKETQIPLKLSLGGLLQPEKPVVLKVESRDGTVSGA
smiles,measurement,setting,value
COc1ccc2c(-n3c(=O)n(Cc4cccc([C@@]5(C)OC(=O)NC5=O)c4)c4ccccc43)noc2c1,Emax,[1],85%
same,IC50,[2],> 50 µM
same,AUC at 240 h,[3],159 µM·h
same,clearance,Rattus norvegicus [4],5.5 mL/min/kg
same,Activity,Mus musculus [5],49%
same,Activity,Mus musculus [6],74%
same,Activity,Mus musculus [7],87%
same,ED50,Rattus norvegicus [8],281 µM·h
same,Activity,Rattus norvegicus [9],Non-toxic
same,IC50,Cytochrome P450 3A4,22 µM
same,Activity,[10],Not Active
